# pIC50: −log10 of the molar value. Like-named read-outs stand apart in the source and are kept apart here.
# Assays:
# MATE1 = target: T1, MATE1 (Homo sapiens, UniProt Q96FL8); test: Inhibitory potency towards MATE1; type: in vitro ADME
# T1 sequence (Q96FL8 1-570): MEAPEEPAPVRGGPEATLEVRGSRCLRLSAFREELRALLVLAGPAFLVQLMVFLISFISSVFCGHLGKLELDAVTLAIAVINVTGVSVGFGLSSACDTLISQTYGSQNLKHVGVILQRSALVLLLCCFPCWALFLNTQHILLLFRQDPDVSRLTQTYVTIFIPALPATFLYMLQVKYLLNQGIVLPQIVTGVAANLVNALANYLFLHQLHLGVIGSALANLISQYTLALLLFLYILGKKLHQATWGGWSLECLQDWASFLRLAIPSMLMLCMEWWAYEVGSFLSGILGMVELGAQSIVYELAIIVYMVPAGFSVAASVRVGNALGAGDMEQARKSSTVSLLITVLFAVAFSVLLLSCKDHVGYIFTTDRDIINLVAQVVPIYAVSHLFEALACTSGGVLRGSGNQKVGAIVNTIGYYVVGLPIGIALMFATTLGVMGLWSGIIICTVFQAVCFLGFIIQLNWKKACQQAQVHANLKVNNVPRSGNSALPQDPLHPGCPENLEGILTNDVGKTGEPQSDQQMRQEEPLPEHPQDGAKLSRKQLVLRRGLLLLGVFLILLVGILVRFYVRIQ
# [1] = Phase I DDI study with rifampicin; type: in vivo, human
# Summary of the method: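 Non-randomized, non-blinded, fixed-sequence study in healthy men. Test compound 10 mg single oral dose, fed, alone and then with rifampicin 600 mg QD orally for 9 days (pre- and co-treatment).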
# CYP2B6 = test: CYP induction in cultured human hepatocytes: CYP2B6; type: in vitro ADME; conditions: three donors, up to 10,000 μg/L (23.5 µM)
# [2] = ref data on file, cited from earlier work
# [3] = cited from earlier work
# UGT1A6 = target: T2, UGT1A6 (Homo sapiens, UniProt P19224); test: Inhibitory potency towards UGT isoforms: UGT1A6; type: in vitro ADME
# T2 sequence (P19224 27-532): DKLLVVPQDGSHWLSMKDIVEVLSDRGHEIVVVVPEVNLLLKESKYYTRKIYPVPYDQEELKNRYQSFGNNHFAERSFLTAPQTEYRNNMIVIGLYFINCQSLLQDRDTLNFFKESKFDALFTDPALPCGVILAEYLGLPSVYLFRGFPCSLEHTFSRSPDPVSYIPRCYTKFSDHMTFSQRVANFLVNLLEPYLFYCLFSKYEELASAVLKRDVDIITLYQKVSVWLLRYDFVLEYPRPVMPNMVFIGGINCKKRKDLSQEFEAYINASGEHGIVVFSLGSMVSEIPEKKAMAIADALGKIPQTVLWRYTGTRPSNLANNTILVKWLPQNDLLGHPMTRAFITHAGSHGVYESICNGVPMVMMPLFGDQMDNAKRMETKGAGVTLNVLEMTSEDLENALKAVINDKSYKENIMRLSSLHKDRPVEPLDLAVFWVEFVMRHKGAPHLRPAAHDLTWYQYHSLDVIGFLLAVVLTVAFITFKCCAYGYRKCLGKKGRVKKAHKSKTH
# CYP3A4 = test: CYP induction in cultured human hepatocytes: CYP3A4; type: in vitro ADME; conditions: one of the three donors
# [4] = Phase I DDI study with ketoconazole; type: in vivo, human
# Summary of the method: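 Randomized, open-label, two-fold crossover in healthy men. Ketoconazole 200 mg BID orally for 3 days, given before and with a single oral 1.25 mg dose of test compound, fed, versus test compound alone.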
# UGT2B7 = target: T3, UGT2B7 (Homo sapiens, UniProt P16662); test: Inhibitory potency towards UGT isoforms: UGT2B7; type: in vitro ADME
# T3 sequence (P16662 24-529): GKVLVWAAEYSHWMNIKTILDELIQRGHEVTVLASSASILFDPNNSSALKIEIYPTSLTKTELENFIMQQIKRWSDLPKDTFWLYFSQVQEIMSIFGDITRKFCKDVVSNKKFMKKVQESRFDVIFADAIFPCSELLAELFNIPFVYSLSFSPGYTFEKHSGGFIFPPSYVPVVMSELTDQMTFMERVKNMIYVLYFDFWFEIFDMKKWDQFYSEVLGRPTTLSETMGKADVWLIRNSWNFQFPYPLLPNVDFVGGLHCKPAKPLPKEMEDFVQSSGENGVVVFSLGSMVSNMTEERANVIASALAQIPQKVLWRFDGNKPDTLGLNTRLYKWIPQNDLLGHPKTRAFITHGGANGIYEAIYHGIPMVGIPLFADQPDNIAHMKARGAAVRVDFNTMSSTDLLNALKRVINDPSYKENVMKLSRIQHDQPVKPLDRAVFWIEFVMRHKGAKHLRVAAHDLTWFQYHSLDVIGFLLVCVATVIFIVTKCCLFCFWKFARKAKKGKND
# [5] = serum albumin main binding component; ref data on file; cited from earlier work
# UGT2B4 = target: T4, UGT2B4 (Homo sapiens, UniProt P06133); test: Inhibitory potency towards UGT isoforms: UGT2B4; type: in vitro ADME
# T4 sequence (P06133 24-528): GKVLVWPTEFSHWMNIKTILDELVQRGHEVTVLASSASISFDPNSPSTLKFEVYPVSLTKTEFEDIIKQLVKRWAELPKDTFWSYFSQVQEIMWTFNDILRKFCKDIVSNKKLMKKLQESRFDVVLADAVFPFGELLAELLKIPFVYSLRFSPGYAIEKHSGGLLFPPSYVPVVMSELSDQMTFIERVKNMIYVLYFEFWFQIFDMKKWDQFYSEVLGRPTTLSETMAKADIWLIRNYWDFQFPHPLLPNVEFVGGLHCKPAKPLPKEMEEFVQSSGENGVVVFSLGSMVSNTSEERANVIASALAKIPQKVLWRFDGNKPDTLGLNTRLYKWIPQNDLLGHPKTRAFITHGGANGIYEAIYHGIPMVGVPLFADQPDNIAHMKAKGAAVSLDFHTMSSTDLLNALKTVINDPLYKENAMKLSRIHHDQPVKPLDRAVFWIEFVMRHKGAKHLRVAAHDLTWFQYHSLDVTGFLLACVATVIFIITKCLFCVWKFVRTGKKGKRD
# [6] = with rifampicin 600 mg QD vs vericiguat 10 mg SD alone, fed
# [7] = following a 10-mg dose once daily
# [8] = with ketoconazole 200 mg BID vs vericiguat 1.25 mg SD alone, fed
compound,measurement,setting,value
COC(=O)Nc1c(N)nc(-c2nn(Cc3ccccc3F)c3ncc(F)cc23)nc1N [Vericiguat],pIC50,MATE1,< 5.00
same,Decrease in Cmax of vericiguat,[1]; pre- and co-treatment with rifampicin,9%
same,Decrease in AUC of vericiguat,[1]; pre- and co-treatment with rifampicin 600 mg once daily,29%
same,"AUC of vericiguat, point estimate of treatment ratio",[1]; [6],0.713
same,"Cmax of vericiguat, point estimate of treatment ratio",[1]; [6],0.914
same,Induction of CYP2B6,CYP2B6,no significant induction
same,Projected unbound inlet Cmax,[2]; [7],30 nM
same,Unbound Cmax,[2]; [7],approximately 0.02 µM
same,Unbound Cmax,[2]; multiple-dose oral 10 mg once daily in patients with HFrEF,approximately 0.02 µM
same,Cmax,"[2]; read-out: Total Cmax, following a 10-mg dose once daily",~800 nM
same,Increase in AUC after administration with food compared to without,[3]; vericiguat alone,approximately 44%
same,Increase in Cmax after administration with food compared to without,[3]; vericiguat alone,~41%
same,Geometric coefficient of variation in AUC,[3]; with food,19%
same,Oral bioavailability,[3]; with food,93%
same,Geometric coefficient of variation in AUC,[3]; without food,41%
same,pIC50,UGT1A6,< 4.30
same,CYP3A4 mRNA induction relative to rifampicin [positive control] response,CYP3A4; highest tested concentration,4%
same,Increase in CYP3A4 messenger RNA,"CYP3A4; highest tested concentration 10,000 μg/L (23.5 µM)",2.7 fold
same,Increase in vericiguat exposure (AUC),[4]; co-administration with ketoconazole 200 mg twice daily,13%
same,"AUC of vericiguat, point estimate of treatment ratio",[4]; [8],1.126
same,"Cmax of vericiguat, point estimate of treatment ratio",[4]; [8],1.109
same,pIC50,UGT2B7,< 4.30
same,Plasma protein binding,[5],approximately 98%
same,pIC50,UGT2B4,< 4.30
